The source of these data is ChEMBL document CHEMBL1138119, “Extremely potent orally active benzo[g]quinoline analogue of the dopaminergic prodrug: 1-propyl-trans-2,3,4,4a,5,7,8,9,10,10a-decahydro-1H-benzo-[g]quinolin-6-one [corrected]” (2006).

For assay [1], the target named is D(1A) dopamine receptor (Rattus norvegicus) (UniProt P18901). The assay can be described thus: Displacement of [3H]SCH-23390 from dopamine D1 receptor in rat corpus striatum membrane at 100nM. In kind it is cell membranes. (In general: Loss of bound radioactivity is the signal in a displacement assay; it reports binding, not function.)
Sequence of D(1A) dopamine receptor (Rattus norvegicus) (P18901 whole entry): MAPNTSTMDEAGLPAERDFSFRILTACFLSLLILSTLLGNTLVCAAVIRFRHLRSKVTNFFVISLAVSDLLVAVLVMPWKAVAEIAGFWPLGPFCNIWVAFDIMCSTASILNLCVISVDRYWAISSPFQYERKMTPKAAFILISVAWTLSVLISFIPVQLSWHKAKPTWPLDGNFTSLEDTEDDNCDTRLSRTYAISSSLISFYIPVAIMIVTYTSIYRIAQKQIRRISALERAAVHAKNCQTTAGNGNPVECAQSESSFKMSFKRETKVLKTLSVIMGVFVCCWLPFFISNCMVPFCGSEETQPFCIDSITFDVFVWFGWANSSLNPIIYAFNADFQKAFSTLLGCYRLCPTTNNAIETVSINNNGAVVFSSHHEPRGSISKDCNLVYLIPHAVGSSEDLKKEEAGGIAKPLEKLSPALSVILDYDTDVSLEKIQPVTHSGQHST
Assay [2] addresses D(2) dopamine receptor (Rattus norvegicus) (UniProt P61169). The assay is described as follows: Displacement of [3H]spiperone from dopamine D2 receptor in rat corpus striatum membrane at 100nM. In kind it is cell membranes. The method in brief:
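Inhibition of [3H]spiperone binding (0.50 nM; Kd 0.20 nM) to dopamine receptors in rat corpus striatum membranes, in vitro. Displacement was measured at a single fixed test concentration.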

Assay [3] deals with D(3) dopamine receptor (Homo sapiens) (UniProt P35462). The assay can be described thus: Displacement of [3H]spiperone from human dopamine D3 receptor expressed in CHO cells at 50nM. Type of assay: cell-based. The method in brief:
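CHO membranes with cloned human D3 (26 µg protein) in 25 mM Tris-HCl pH 7.4, 6.0 mM MgCl2, 1.0 mM EDTA. […] Incubated 60 min at 25 °C, filtered on PEI-treated GF/C, and counted by scintillation. Measured at a single test concentration.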

The target of assay [4] is T1, D(4) dopamine receptor (Homo sapiens) (UniProt P21917).
T1 sequence (whole entry): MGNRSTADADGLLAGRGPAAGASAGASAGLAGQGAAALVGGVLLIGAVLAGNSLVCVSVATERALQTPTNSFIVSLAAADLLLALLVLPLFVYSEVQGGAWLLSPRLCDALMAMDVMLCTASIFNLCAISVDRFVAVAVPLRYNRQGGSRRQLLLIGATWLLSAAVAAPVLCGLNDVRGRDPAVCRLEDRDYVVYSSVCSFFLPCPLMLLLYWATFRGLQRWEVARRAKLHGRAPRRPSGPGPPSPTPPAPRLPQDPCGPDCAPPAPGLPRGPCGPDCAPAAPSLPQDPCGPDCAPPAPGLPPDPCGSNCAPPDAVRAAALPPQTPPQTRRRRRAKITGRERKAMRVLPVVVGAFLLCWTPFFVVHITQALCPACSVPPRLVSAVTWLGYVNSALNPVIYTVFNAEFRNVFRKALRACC
The assay is described as follows: Displacement of [3H]nemonapride from human dopamine D4 receptor at 50nM. The method in brief: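 Inhibition of [3H]nemonapride binding (0.50 nM; Kd 0.20 nM) to cloned human D4 receptors, in vitro. Displacement was measured at a single fixed test concentration.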

Assay [5] deals with Rattus norvegicus. The assay can be described thus: Effect on striatal dopamine release in rat at 1umol/kg, sc. Type of assay: functional, organism-based. The method in brief:
(§1)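 Striatal microdialysis in freely moving rats, done by a previously described procedure. Doses were given sc or po. Dopamine levels are expressed relative to basal dopamine levels, as mean (SEM) from four rats.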

Assay [6] deals with Rattus norvegicus. The assay can be described thus: Decrease in striatal dopamine levels in rat at 1 nmol/kg, sc. Also noted: scale not given: the % may be the effect or the level left. Type of assay: functional. The method in brief: as §1
Assay [7] has as its system Rattus norvegicus. The assay can be described thus: Decrease in striatal dopamine levels in rat at 3 nmol/kg, sc. In kind it is functional. Also on record: scale not given: the % may be the effect or the level left. An outline of the steps:
as §1

Assay [8] deals with Rattus norvegicus. The assay can be described thus: Decrease in striatal dopamine levels in rat at 10 nmol/kg, sc. In kind it is functional. Also on record: scale not given: the % may be the effect or the level left. An outline of the steps: as §1
The subject of assay [9] is Rattus norvegicus. The assay can be described thus: Decrease in striatal dopamine levels in rat at 3 nmol/kg, po. In kind it is functional. Also noted: scale not given: the % may be the effect or the level left. An outline of the steps: as §1
For assay [10], the system named is Rattus norvegicus. The assay can be described thus: Decrease in striatal dopamine levels in rat at 10 nmol/kg, po. In kind it is functional. Also on record: scale not given: the % may be the effect or the level left. The method in brief:
as §1

The source made the active and inactive calls. The calls are words filed in the database; no cut-off is given here.

Sequence of D(3) dopamine receptor (Homo sapiens) (P35462 whole entry): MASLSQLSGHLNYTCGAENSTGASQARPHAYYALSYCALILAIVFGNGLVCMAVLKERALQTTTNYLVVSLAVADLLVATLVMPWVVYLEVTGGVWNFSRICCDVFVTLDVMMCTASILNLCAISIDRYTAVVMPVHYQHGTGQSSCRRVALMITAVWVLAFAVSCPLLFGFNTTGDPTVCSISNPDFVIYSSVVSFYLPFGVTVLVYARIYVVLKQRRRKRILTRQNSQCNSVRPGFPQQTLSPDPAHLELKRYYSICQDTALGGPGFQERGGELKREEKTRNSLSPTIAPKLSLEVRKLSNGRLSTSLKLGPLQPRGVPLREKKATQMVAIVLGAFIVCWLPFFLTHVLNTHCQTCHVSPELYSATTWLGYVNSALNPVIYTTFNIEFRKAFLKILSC
Sequence of D(2) dopamine receptor (Rattus norvegicus) (P61169 whole entry): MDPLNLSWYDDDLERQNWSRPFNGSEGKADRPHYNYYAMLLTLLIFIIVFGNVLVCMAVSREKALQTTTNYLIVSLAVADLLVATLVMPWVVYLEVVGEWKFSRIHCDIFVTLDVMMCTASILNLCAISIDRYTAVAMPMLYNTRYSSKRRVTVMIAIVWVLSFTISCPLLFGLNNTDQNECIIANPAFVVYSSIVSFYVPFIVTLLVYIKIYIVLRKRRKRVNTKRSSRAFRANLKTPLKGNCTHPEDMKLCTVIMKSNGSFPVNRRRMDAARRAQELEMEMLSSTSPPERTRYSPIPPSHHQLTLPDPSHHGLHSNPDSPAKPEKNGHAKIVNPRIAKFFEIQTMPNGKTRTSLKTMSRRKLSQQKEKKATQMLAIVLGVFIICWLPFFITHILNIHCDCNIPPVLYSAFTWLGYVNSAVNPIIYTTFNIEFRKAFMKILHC

For the compound `CCCN1CCCC2CC3=C(CCCC3=O)CC21` (single isomer, unassigned; (+)), the Activity was 7% in assay [1], 3% in assay [2], 28% in assay [3] and -19% in assay [4]. Besides, in the assay on Rattus norvegicus [5], the result was inactive.
Consider `CCCN1CCCC2CC3=C(CCCC3=O)CC21` (single isomer, unassigned; (-)) [listing 1 of 2 here], for which the Activity in the assay with Rattus norvegicus [6] came out at 20%; with Rattus norvegicus [7], 20%; in the assay with Rattus norvegicus [8], 20%; in the assay on Rattus norvegicus [9], 45%; with Rattus norvegicus [10], 60%.
For `CCCN1CCCC2CC3=C(CCCC3=O)CC21` (single isomer, unassigned; (-)) [listing 2 of 2 here], the Activity in assay [1] is -1%; in assay [2], 15%; in assay [3], 23%; in [4] it was -4%.
